Measured values taken from ChEMBL document CHEMBL2346506, “Cytotoxicity and modulation of cancer-related signaling by (Z)- and (E)-3,4,3',5'-tetramethoxystilbene isolated from Eugenia rigida” (J Nat Prod, 2013).
Calls of active or inactive are those of the source. The rule behind the calls is not given here.

Legend:
KB = test: Cytotoxicity against human KB cells assessed as growth inhibition measured after 48 hrs by Neutral Red dye assay
[1] = Inhibition of E2F signaling pathway in human HeLa cells assessed as inhibition of PMA induced luciferase at 100 uM treated 30 mins before induction; format: cell-based
How it was run: (§1)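 Reporter assay in cells transfected with pathway luciferase plasmids. Cells plated at 0.015 × 10⁶ per well in 10% FBS, switched after 24 h to DMEM with 1% FBS, then transfected. 24 h after transfection, compound (final 40, 60, 80 or 100 μM) was added, followed 30 min later by inducer (IL-6, TGF-β, wnt3a or PMA). Luciferase was read 4 or 6 h after induction (6 h for Notch, Wnt, Hedgehog). Value is the IC50 or the lowest concentration giving maximal 50–60% inhibition; two independent experiments.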

Vero = test: Cytotoxicity against african green monkey Vero cells assessed as growth inhibition measured after 48 hrs by Neutral Red dye assay; conditions: Chlorocebus sabaeus
SK-MEL = test: Cytotoxicity against human SK-MEL cells assessed as growth inhibition measured after 48 hrs by Neutral Red dye assay
[2] = Inhibition of AP1 signaling pathway in human HeLa cells assessed as inhibition of PMA induced luciferase at 100 uM treated 30 mins before induction; format: cell-based
How it was run: as §1

LLC-PK1 = test: Cytotoxicity against pig LLC-PK1 cells assessed as growth inhibition measured after 48 hrs by Neutral Red dye assay; conditions: Sus scrofa, LLC-PK1, 48 h
SK-OV-3 = test: Cytotoxicity against human SKOV3 cells assessed as growth inhibition measured after 48 hrs by Neutral Red dye assay; conditions: SK-OV-3, 48 h
[3] = Inhibition of Ets signaling pathway in human HeLa cells assessed as inhibition of PMA induced luciferase at 100 uM treated 30 mins before induction; format: cell-based
How it was run: as §1

[4] = molecular target: Forkhead box protein O1 (Homo sapiens) (UniProt Q12778); test: Inhibition of FoxO signaling pathway in human HeLa cells assessed as inhibition of luciferase at 100 uM […]; format: cell-based
HeLa [5] = test: Inhibition of Stat3 signaling pathway in human HeLa cells assessed as inhibition of IL-6 induced luciferase at 100 uM treated 30 mins before induction; format: functional
How it was run: as §1

[6] = Inhibition of NFkappaB signaling pathway in human HeLa cells assessed as inhibition of PMA induced luciferase at 100 uM treated 30 mins before induction; format: cell-based
How it was run: as §1

[7] = Inhibition of Hedgehog signaling pathway in human HeLa cells assessed as inhibition of PMA induced luciferase at 100 uM treated 30 mins before induction; format: cell-based
How it was run: as §1

[8] = molecular target: Myc proto-oncogene protein (Homo sapiens) (UniProt P01106); test: Inhibition of Myc signaling pathway in human HeLa cells assessed as inhibition of PMA induced luciferase at 100 uM treated 30 mins before induction; format: cell-based
How it was run: as §1

HeLa [9] = test: Cytotoxicity against human HeLa cells assessed as growth inhibition measured after 48 hrs by Neutral Red dye assay
[10] = Inhibition of Notch signaling pathway in human HeLa cells assessed as inhibition of PMA induced luciferase at 100 uM treated 30 mins before induction; format: cell-based
How it was run: as §1

BT-549 = test: Cytotoxicity against human BT549 cells assessed as growth inhibition measured after 48 hrs by Neutral Red dye assay; conditions: BT-549, 48 h

Forkhead box protein O1 (Homo sapiens), sequence (Q12778 whole entry): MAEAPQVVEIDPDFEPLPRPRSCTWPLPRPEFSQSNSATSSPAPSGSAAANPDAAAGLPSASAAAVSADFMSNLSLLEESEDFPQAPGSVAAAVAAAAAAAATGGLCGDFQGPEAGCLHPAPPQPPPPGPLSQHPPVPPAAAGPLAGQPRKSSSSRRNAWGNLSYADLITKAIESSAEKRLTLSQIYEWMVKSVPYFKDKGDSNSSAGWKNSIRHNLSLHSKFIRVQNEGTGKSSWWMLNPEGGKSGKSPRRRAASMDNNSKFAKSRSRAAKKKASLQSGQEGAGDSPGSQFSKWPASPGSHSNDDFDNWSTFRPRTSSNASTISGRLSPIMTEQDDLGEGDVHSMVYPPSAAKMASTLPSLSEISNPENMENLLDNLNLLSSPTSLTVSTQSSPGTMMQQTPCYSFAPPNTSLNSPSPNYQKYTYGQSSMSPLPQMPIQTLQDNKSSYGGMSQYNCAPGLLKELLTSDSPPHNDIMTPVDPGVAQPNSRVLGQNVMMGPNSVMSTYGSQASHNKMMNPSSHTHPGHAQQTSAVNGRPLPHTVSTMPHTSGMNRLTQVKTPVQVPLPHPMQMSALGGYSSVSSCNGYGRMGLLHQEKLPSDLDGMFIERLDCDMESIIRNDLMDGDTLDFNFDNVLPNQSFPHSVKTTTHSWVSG
Myc proto-oncogene protein (Homo sapiens), sequence (P01106 whole entry): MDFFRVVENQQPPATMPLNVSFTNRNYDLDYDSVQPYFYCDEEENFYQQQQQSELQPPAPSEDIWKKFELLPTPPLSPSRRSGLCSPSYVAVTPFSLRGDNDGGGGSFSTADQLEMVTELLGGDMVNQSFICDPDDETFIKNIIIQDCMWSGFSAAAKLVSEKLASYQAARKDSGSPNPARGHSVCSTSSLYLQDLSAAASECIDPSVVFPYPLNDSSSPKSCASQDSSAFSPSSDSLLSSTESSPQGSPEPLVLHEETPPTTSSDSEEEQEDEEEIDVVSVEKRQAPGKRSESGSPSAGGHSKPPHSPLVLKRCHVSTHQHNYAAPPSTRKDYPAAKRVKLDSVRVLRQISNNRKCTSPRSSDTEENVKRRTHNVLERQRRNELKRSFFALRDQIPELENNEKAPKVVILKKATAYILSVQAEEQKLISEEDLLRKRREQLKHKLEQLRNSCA

Compound: COc1ccc(/C=C/c2cc(OC)cc(OC)c2)cc1 [TRISMETHOXYRESVERATROL]
- IC50 (KB): 17.7 µM
- inhibition [1]: inactive
- IC50 (Vero): 26.7 µM
- IC50 (SK-MEL): 12.2 µM
- inhibition [2]: inactive
- IC50 (LLC-PK1): 20 µM
- IC50 (SK-OV-3): 55.5 µM
- inhibition [3]: inactive
- inhibition [4]: inactive
- inhibition (HeLa [5]): inactive
- inhibition [6]: inactive
- inhibition [7]: inactive
- inhibition [8]: inactive
- IC50 (HeLa [9]): 13.3 µM
- inhibition [10]: inactive
- IC50 (BT-549): 15.6 µM
